Sampled rows, rich in hits. Any-hit rate of the full collection: about 1%.
FXIa inh – human FXIa protease inhibitors, primary screen, biochemical, 1536-well; inhibition, % at 5 µM; AID 798, 2007; purified FXIa, Boc-Glu-Ala-Arg-AMC fluorogenic substrate; 220,000 tested, 0.14% active; Coagulation factor XI (Homo sapiens), P03951;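 active = inhibition of at least 40%; inactive = inhibition below 40%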;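 note: fluorescence of freed AMC excited at 355 nm; 0% = enzyme without compound and 100% = no enzyme blank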
hK5 inh – human KLK5 protease inhibitors, primary screen, biochemical, 1536-well | recombinant hK5, fluorogenic AMC substrate cleavage | 210,000 tested, 0.59% active | Kallikrein-5 (Homo sapiens), Q9Y337 | AID 873, 2007 | inhibition, % at 5 µM;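 active = inhibition of 40% or more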;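 note: 0% = enzyme controls without compound and 100% = no-enzyme blanks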
Target sequence (Q9Y337 67-293 limits assumed): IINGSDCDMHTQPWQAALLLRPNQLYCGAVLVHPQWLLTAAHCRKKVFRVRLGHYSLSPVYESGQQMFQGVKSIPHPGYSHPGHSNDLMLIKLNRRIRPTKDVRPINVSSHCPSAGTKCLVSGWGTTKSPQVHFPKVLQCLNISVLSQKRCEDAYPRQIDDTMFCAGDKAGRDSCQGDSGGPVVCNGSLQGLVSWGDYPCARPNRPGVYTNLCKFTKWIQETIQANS
FXIIa inh – human FXIIa protease inhibitors, primary screen, biochemical, 1536-well; 220,000 tested, 0.3% active; inhibition, % at 5 µM; Coagulation factor XII (Homo sapiens), P00748; purified FXIIa, Boc-QGR-AMC fluorogenic substrate, 2 h; AID 800, 2007; in the data active = inhibition above about 40%;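 note: 0% = enzyme with no compound and 100% = blank without enzyme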
Thrombin inh – human alpha-thrombin inhibitors, primary screen, counter-screen for coagulation protease inhibitor project, biochemical, 1536-well, fluorogenic AMC substrate; inhibition, % at 5 µM; Boc-VPR-AMC fluorogenic substrate cleavage; 220,000 tested, 0.26% active; Prothrombin (Homo sapiens), P00734;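 active = inhibition at or above 40%; inactive = inhibition below 40%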;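 note: 0% = enzyme with no compound and 100% = wells without enzyme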
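System: Human alpha-thrombin protein | Medium: pH 7.5 Tris (50 mM) with NaCl 150 mM, Tween 20 0.05% | Times: Enzyme reaction carried out at room temperature | Detection: AMC fluorescence, 355/460 nm | Evaluation: Percent inhibition scaled between no-compound controls and no-enzyme blanks | Benchmarks: Enzyme without compound as high, wells lacking enzyme as low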
* = called active by the depositor; nt = no result given.

SMILES	FXIa inh	hK5 inh	FXIIa inh	Thrombin inh
O=C(N/N=C/c1ccccc1C(=O)O)c1ccccc1Br	62*	60*	25	25
CCc1nc2oc3cc(OC)ccc3c(=O)c2c(=O)n1Cc1ccccc1	7	48*	27	25
COc1cc(C(=O)ON=C2C=C(C)C(=O)C(C)=C2)cc(OC)c1OC	-5	-6	90*	-4
CC(C)(C)c1ccc(C(=O)CSc2nc3ccccc3c(=O)[nH]2)cc1	14	40*	10	14
CCOC(=O)NC(=O)CSc1nc2ccc([N+](=O)[O-])cc2[nH]1	31	44*	27	14
CCCCC(=O)NCc1ccc2c(c1)cc(C)n2C	-4	1	8	-10
Cc1ccnc(NC(=O)C2CCCN(S(=O)(=O)c3cnc[nH]3)C2)c1 (stereo not given)	-10	15	-8	70*
COc1ccc(CCNC(=O)CSc2nnc(-c3ccc(F)cc3)o2)cc1OC	16	130*	21	22
O=C(Cn1c(-c2ccccn2)nc2ccccc21)N/N=C/c1cccnc1	48*	113*	30	13
CNC(=S)N(Cc1ccccc1)Cc1cccnc1	1	0	9	2
Cc1c(C(=O)N2CCC(C(N)=O)CC2)sc(N)c1C#N	8	107*	9	104*
C/C(=N\Nc1cc(C)nc(NCc2ccccc2)n1)c1ccc([N+](=O)[O-])cc1	5	7	17	-3
Cn1nnnc1SCC(=O)N1CCc2ccccc2C1	11	59*	35	25
CC(NC(=O)c1ccc(C(F)(F)F)cc1)C(c1ccccc1)N1CCOCC1 (stereo not given)	-4	-5	4	-5
Cn1c(-c2ccccc2)c(C=O)c2ccccc21	0	6	11	-9
COc1cccc(CNc2ccc(N3CCCCC3)cc2)c1OC	16	13	11	-1
COc1ccc(NC(=S)Nc2ccc3cn[nH]c3c2)cc1	0	0	-1	49*
CN1C(=O)CC(C(=O)O)SC1=Nc1cc(Cl)cc(Cl)c1 (stereo not given)	12	-6	10	-1
Cc1ccc2[nH]c(=O)c(N3CCOCC3)c(-c3ccccc3)c2c1	12	47*	2	16
CCN(CC)CCCNC(=O)Cn1cnc2ccc(S(=O)(=O)N3CCC(C)CC3)cc2c1=O	34	45*	32	17
CCOc1ccc2[nH]c(=O)c(C(c3nnnn3C3CCCCC3)N3CCN(CC)CC3)cc2c1 (stereo not given)	-19	-1	-18	-3
Cc1ccc(-n2c(-c3ccco3)nc3nc4ccccc4nc32)cc1	2	-18	4	-2
Cc1nn(Cc2ccc(C(=O)NN)cc2)c(C)c1Cl	5	3	12	3
COc1ccc(/C=C/C(=O)Nc2ccccc2C)cc1S(=O)(=O)N1CCOCC1	8	18	22	8
O=C(O)C1CCN(c2ccc(Cl)nn2)CC1	-2	1	9	55*
SMILES	FXIa inh	hK5 inh	FXIIa inh	Thrombin inh
CCOC(=O)C1=C(CC)Nc2ccccc2N=C1NC(=O)CCN1C(=O)C2CCCCC2C1=O (stereo not given)	32	54*	24	36
CC(C)(C)SCCNS(=O)(=O)c1ccccc1	13	43*	50*	22
C/C(=N\NC(=O)CCn1nnc2ccccc21)c1cccs1	11	19	43*	24
Cc1cc(=O)oc2cc(OCCCN3C(=O)c4ccccc4C3=O)ccc12	6	-4	3	-8
CCCCc1[nH]c(=O)c(C#N)c2c1CCCC2	34	-6	49*	3
Cc1ccc(NC(=O)C(C)N2CCOCC2)c(C(=O)c2ccccc2)c1 (stereo not given)	5	43*	14	19
Cn1cnc(S(=O)(=O)Nc2cc(-c3ccc(Cl)cc3)nn2C)c1	5	2	12	-4
CCC(C)NC(=O)Nc1ccc(F)c(Cl)c1 (stereo not given)	-6	-2	6	-1
CC(OC(=O)c1cccs1)C(=O)NCc1ccc2c(c1)OCO2 (stereo not given)	-5	-6	-3	-7
CC(=O)NC(=S)Nc1cc(C(F)(F)F)ccc1N1CCOCC1	6	-8	7	-1
Cc1ccc(-c2cc(C(=O)Nc3ccc(S(=O)(=O)Nc4cc(C)on4)cc3)c3ccccc3n2)c(C)c1	6	7	72*	3
CCOc1ccc(N=C2NN=C(c3cc(C)n(CC4CCCO4)c3C)CS2)cc1 (stereo not given)	30	45*	36	10
COc1cc(/C=C(/C#N)C(=O)c2c(C)[nH]c3ccccc23)ccc1OCC#N	22	42*	25	14
O=C(NN=C1CCCC1)c1ccc([N+](=O)[O-])cc1	0	1	8	-8
COc1cc2c(cc1OC)N1C(=O)CC(OCC(=O)O)C3C4CC5(CCN5C(=O)C4=O)C2C31 (stereo not given)	-5	-1	-1	6
Cn1c(=O)c2c(n(Cc3ccccc3)c1=O)NC(=O)C2CC(=O)NCc1cccc(Cl)c1 (stereo not given)	22	1	33	7
O=C(Nc1ccc(Cl)cc1)Nc1nc(-c2ccccc2O)cs1	53*	35	29	19
COc1cccc(CN(C)C(=O)CCc2nnc(-c3ccsc3)o2)c1	0	3	9	94*
CC(C)c1ccccc1NC(=O)COC(=O)c1ccc(Cl)c(S(=O)(=O)N2CCCCCC2)c1	2	-18	1	-9
CC1CCc2c(sc(NC(=O)C3CCCO3)c2C#N)C1 (stereo not given)	8	7	2	-2
COc1cc(C(=O)Nc2ccc(S(=O)(=O)Nc3cc(C)on3)cc2)cc(OC)c1OC	10	47*	-3	16
CCOc1ccc(NC(=O)CC2SC(=O)N(c3ccccc3)C2=O)cc1 (stereo not given)	0	2	12	0
NS(=O)(=O)c1ccc(CNC(=S)NC2CCCCC2)cc1	2	3	11	0
O=C1c2ccc(Br)cc2C(=O)N1c1ccc(Cc2ccncc2)cc1	-6	-6	3	11
O=C(c1ccc(Cl)cc1)C1C2C(=O)N(c3ccccc3)C(=O)C2C2CCCN21 (stereo not given)	16	5	12	10
SMILES	FXIa inh	hK5 inh	FXIIa inh	Thrombin inh
COc1cc(NC(=O)c2nccnc2C(=O)O)cc(OC)c1	4	122*	2	16
C/C(CC(=O)NCCN1CCOCC1)=N\NC(=O)c1ccncc1	-1	-1	3	-4
Cc1c(Cl)cccc1NC(=O)CNC(=O)c1ccccc1F	-2	-12	4	-13
O=Nc1ccc(NOC(=O)c2ccc(Br)cc2)cc1	5	2	39	1
CCCOc1cccc(OCCSc2nc(C)cc(=O)[nH]2)c1	-8	-13	-1	-2
O=C(Cn1nnc(-c2ccc(CN3CCOCC3)cc2)n1)N(c1ccccc1)c1ccccc1	1	0	4	2

Compound activity: PubChem, PCMD
